Each block holds one compound with its values, some of them ahead of it.
How the values were obtained:
Nucleic Acid = assay: DNA binding affinity (conc to decrease the fluorescence of the ethidium bromide-DNA complex by 50%); type: nucleic-acid assay, Bos taurus
CHO [1] = assay: Compound was tested for accumulation in CHO cells by HPLC at 10 uM dose; type: functional, Cricetulus griseus
Summary of the method: (§1)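 CHO or polyamine-transport-deficient CHO-MG cells (proline 2 µg/mL added for CHO-MG), RPMI 1640 with 10% FCS, 37 °C, 5% CO2; seeded at 5 × 10⁴ cells/mL, derivative added 24 h later for 24 h; trypsin/EDTA harvest, three PBS washes, sonication in 0.2 N perchloric acid; derivative measured by ion-pair reversed-phase HPLC with o-phthalaldehyde/N-acetylcysteine fluorescence; per mg protein (Folin); mean ± SD.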

3LL cell line [2] = assay: spermine levels in 3LL cells after the treatment of 1 uM of Compound; type: functional, cell-based; conditions: Mus musculus
Summary of the method: (§2)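 3LL cells incubated 24 h with derivative, some after 24 h pretreatment with 5 mM DFMO; perchloric acid extracts analyzed for putrescine, spermidine and spermine by ion-pair reversed-phase HPLC with o-phthalaldehyde post-column fluorescence, normalized to protein (Folin); mean ± SD.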

3LL cell line [3] = assay: accumulation of compound in 3LL cells was measured without DFMO by HPLC at 1 uM dose; type: functional, Mus musculus
Summary of the method: (§3)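 3LL cells exposed 24 h to derivative, BSH or BPA, with or without prior 24 h incubation with 5 mM DFMO; intracellular drug measured by ion-pair reversed-phase HPLC with o-phthalaldehyde fluorescence, or cellular boron by ICP-AES, per mg protein; mean ± SD; Student's t-test, p < 0.01.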

3LL cell line [4] = assay: accumulation of compound in 3LL cells was measured without DFMO by HPLC at 10 uM dose; type: functional, Mus musculus; summary of the method: as §3
3LL cell line [5] = assay: Effect on the growth of 3LL cells was evaluated using an MTT assay at 72 hour incubation; type: functional, cell-based; conditions: Mus musculus
3LL cell line [6] = assay: accumulation of compound in 3LL cells was measured with DFMO by HPLC at 1 uM dose; type: functional, Mus musculus; summary of the method: as §3
3LL cell line [7] = assay: Effect on the growth of 3LL cells by DFMO pretreatment at 48 hr incubation; type: functional, cell-based; conditions: Mus musculus
Summary of the method: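 3LL cells given 5 mM DFMO 24 h after seeding for a 24 h preincubation, then 48 h with spermidine or derivative; MTT readout; growth expressed relative to cells treated with DFMO only; mean ± SEM.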

3LL cell line [8] = assay: Effect on the growth of 3LL cells was evaluated using an MTT assay at 48 hour incubation; type: functional, cell-based; conditions: Mus musculus
3LL cell line [9] = assay: spermine levels in 3LL cells after the treatment of 50 uM of Compound; type: functional, cell-based; conditions: Mus musculus; summary of the method: as §2
CHO-MG = assay: Compound was tested for accumulation in CHO-MG cells by HPLC at 50 uM dose; type: functional, Cricetulus griseus; summary of the method: as §1
3LL cell line [10] = assay: spermidine levels in 3LL cells after the treatment of 50 uM of Compound; type: functional, cell-based; conditions: Mus musculus; summary of the method: as §2
CHO [11] = assay: Compound was tested for accumulation in CHO cells by HPLC at 50 uM dose; type: functional, Cricetulus griseus; summary of the method: as §1
3LL cell line [12] = assay: accumulation of compound in 3LL cells was measured with DFMO by HPLC at 50 uM dose; type: functional, Mus musculus; summary of the method: as §3
3LL cell line [13] = assay: accumulation of compound in 3LL cells was measured without DFMO by HPLC at 50 uM dose; type: functional, Mus musculus; summary of the method: as §3
3LL cell line [14] = assay: accumulation of compound in 3LL cells was measured with DFMO by ICP-AES at 50 uM dose; type: functional, Mus musculus; summary of the method: as §3
[15] = Compound was tested for accumulation of (50 uM) boronated polyamines in rat C6 glioblastoma cells incubated with 5 mM DFMO; type: functional
Summary of the method: (§4)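 Rat C6, human U251 glioblastoma or murine B16 melanoma cells exposed 24 h to 50 µM boron-containing derivative, either directly or after 24 h preincubation with 5 mM DFMO; washed cells sonicated in 0.2 N perchloric acid, derivative quantified by ion-pair reversed-phase HPLC with o-phthalaldehyde fluorescence detection, normalized to protein; mean ± SD.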

3LL cell line [16] = assay: spermine levels in 3LL cells after the treatment of 250 uM of Compound; type: functional, cell-based; conditions: Mus musculus; summary of the method: as §2
[17] = Compound was tested for accumulation of (50 uM) boronated polyamines in murine B16 melanoma cells; type: functional; summary of the method: as §4
U-251 [18] = assay: Compound was tested for accumulation of (50 uM) boronated polyamines in human U251 glioblastoma cells incubated with 5 mM DFMO; type: functional; summary of the method: as §4
U-251 [19] = assay: Compound was tested for accumulation of (50 uM) boronated polyamines in human U251 glioblastoma cells; type: functional; summary of the method: as §4
[20] = Compound was tested for accumulation of (50 uM) boronated polyamines in murine B16 melanoma cells ncubated with 5 mM DFMO; type: functional; summary of the method: as §4
3LL cell line [21] = assay: putrescine levels in 3LL cells after the treatment of 250 uM of Compound; type: functional, cell-based; conditions: Mus musculus; summary of the method: as §2
[22] = Compound was tested for accumulation of (50 uM) boronated polyamines in rat C6 glioblastoma cells; type: functional; summary of the method: as §4
3LL cell line [23] = assay: spermidine levels in 3LL cells after the treatment of 250 uM of Compound; type: functional, cell-based; conditions: Mus musculus; summary of the method: as §2
3LL cell line [24] = assay: accumulation of compound in 3LL cells was measured with DFMO by HPLC at 10 uM dose; type: functional, Mus musculus; summary of the method: as §3
3LL cell line [25] = assay: accumulation of compound in 3LL cells was measured without DFMO by ICP-AES at 50 uM dose; type: functional, Mus musculus; summary of the method: as §3
3LL cell line [26] = assay: spermine levels in 3LL cells after the treatment of 10 uM of Compound; type: functional, cell-based; conditions: Mus musculus; summary of the method: as §2

Structure (SMILES): NCCCCN [PUTRESCINE]
IC50 (Nucleic Acid): > 11000 µM

Structure (SMILES): Cl.NCCCCNCc1ccccc1
Level (nM (mg of protein)-1) (3LL cell line [9]): 5.79
Accumulation (CHO-MG): 0.1 nM (mg of protein)-1
Level (nM (mg of protein)-1) (3LL cell line [10]): 0.89
Accumulation (CHO [11]): 0.4 nM (mg of protein)-1
Activity (3LL cell line [12]): 1.03 nM (mg of protein)-1
IC50 (3LL cell line [5]): 604 µM
Activity (3LL cell line [13]): 0.34 nmol/mg protein
IC50 (Nucleic Acid): 3110 µM
IC50 (3LL cell line [7]): > 50 µM
IC50 (3LL cell line [8]): 993 µM

Further lines, with some results ahead:

IC50 (Nucleic Acid): 341 µM
Structure (SMILES): Cl.NCCCCNCCCNCc1ccc(F)cc1
Accumulation (CHO [1]): 9.4 nM (mg of protein)-1
Level (nM (mg of protein)-1) (3LL cell line [2]): 8.25
Activity (3LL cell line [3]): 5.51 nM (mg of protein)-1
Activity (3LL cell line [4]): 12.87 nM (mg of protein)-1
IC50 (3LL cell line [5]): 2.3 µM
Activity (3LL cell line [6]): 12.19 nM (mg of protein)-1
IC50 (3LL cell line [7]): 0.5 µM
IC50 (3LL cell line [8]): 4.7 µM

IC50 (Nucleic Acid): 1380 µM
Structure (SMILES): Cl.NCCCCNCc1ccc(B(O)O)cc1
Activity (3LL cell line [14]): 6.73 nM (mg of protein)-1
Accumulation [15]: 0.41 nM (mg of protein)-1
Level (nM (mg of protein)-1) (3LL cell line [16]): 7.66
Level (nM (mg of protein)-1) (3LL cell line [9]): 7.52
Accumulation [17]: 5.77 nM (mg of protein)-1
Accumulation (U-251 [18]): 0.22 nM (mg of protein)-1
Accumulation (U-251 [19]): 0.21 nM (mg of protein)-1
Accumulation [20]: 20.41 nM (mg of protein)-1
Accumulation (CHO-MG): 0.51 nM (mg of protein)-1
Level (nM (mg of protein)-1) (3LL cell line [10]): 1.07
Level (nM (mg of protein)-1) (3LL cell line [21]): 1.31
Activity (3LL cell line [4]): 0.52 nM (mg of protein)-1
Activity [22]: 0.09 nM (mg of protein)-1
Level (nM (mg of protein)-1) (3LL cell line [23]): 2.28
Accumulation (CHO [11]): 5.76 nM (mg of protein)-1
Activity (3LL cell line [12]): 8.44 nM (mg of protein)-1
IC50 (3LL cell line [5]): > 1000 µM
Activity (3LL cell line [24]): 3.37 nM (mg of protein)-1
Activity (3LL cell line [13]): 1.32 nmol/mg protein
Activity (3LL cell line [25]): 1.29 nM (mg of protein)-1
IC50 (3LL cell line [7]): > 50 µM
IC50 (3LL cell line [8]): > 1000 µM

IC50 (Nucleic Acid): > 3000 µM
Structure (SMILES): Cl.NCCCCNCc1ccc(F)cc1
Level (nM (mg of protein)-1) (3LL cell line [9]): 11
Accumulation (CHO-MG): 0.45 nM (mg of protein)-1
Level (nM (mg of protein)-1) (3LL cell line [10]): 0.92
Accumulation (CHO [11]): 0.9 nM (mg of protein)-1
Activity (3LL cell line [12]): 1.31 nM (mg of protein)-1
IC50 (3LL cell line [5]): 468 µM
Activity (3LL cell line [13]): 0.55 nmol/mg protein
IC50 (3LL cell line [7]): > 10 µM
IC50 (3LL cell line [8]): 568 µM

IC50 (Nucleic Acid): 107 µM
Structure (SMILES): Cl.NCCCCNCCCNCc1ccccc1
Activity (3LL cell line [4]): 9 nM (mg of protein)-1
Accumulation (CHO [11]): 17.58 nM (mg of protein)-1
IC50 (3LL cell line [5]): 9.3 µM
Activity (3LL cell line [24]): 23.67 nM (mg of protein)-1
Level (nM (mg of protein)-1) (3LL cell line [26]): 7.23
IC50 (3LL cell line [7]): 11.9 µM
IC50 (3LL cell line [8]): 31 µM
